From PubChem BioAssay
In the library only some 5.9% were active in any assay of this set; here they are far more common.
T cruzi growth-1 = T. cruzi proliferation inhibition | T. cruzi beta-gal in NIH3T3, GalScreen luminescence, 90 h | inhibition, % at 8.34 µM | 77,000 compounds, 5.9% hits | AID 624255;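 active means mean inhibition above about 93%, with at least 55% of replicates each passing it, limit read from the data, passing the limit was not always enough; inconclusive means only one of those two conditions holds; inactive means neither condition holds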
Pf Dd2 growth = P. falciparum Dd2 growth inhibition; SYBR Green, 72 h; hits give low values; activity change, % at 10 µM; 94,000 compounds, 2.3% hits; AID 1159554; in the data active means activity change below about -80%; inconclusive means no clear call, values can overlap the other calls
KDM4C inh = inhibitors of human demethylase GASC-1 KDM4C; inhibition, % at 12.5 µM; GST-KDM4C 2-372, H3K9me3 peptide, LANCE TR-FRET; AID 720574; 96,000 compounds, 0.15% hits; Q9H3R0;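 active means mean replicate inhibition above about 25%, with at least 55% of replicates also reaching it, limit read from the data, passing the limit was not always enough; inconclusive means only one of those two conditions met; inactive means neither condition met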
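Test system – GST-tagged GASC-1 (JMJD2C) catalytic fragment, aa 2-372 · Medium – HEPES buffer, pH 7.5, plus ascorbate · Reagent – H3K9me3 peptide with Fe(II)/2OG · Compound – one test concentration per compound · Timing – 30 min reaction, 60 min detection, RT · Technique – TR-FRET with Eu antibody and ULight streptavidin, EDTA stop · Read-out basis – inhibition from TR-FRET ratio decrease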
IDH1 R132H inh = IDH1 R132H (human) inhibition; IDH1 R132H reductase, diaphorase/resazurin fluorescence, 60 min; O75874; 70,000 compounds, 0.18% hits; inhibition, % at 10 µM; in the data active means inhibition above about 34%; inconclusive means no clear call, values can overlap the other calls; inactive means below about 11%;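 further: 0% = DMSO and 100% = no enzyme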
Target sequence (O75874 whole entry R132H): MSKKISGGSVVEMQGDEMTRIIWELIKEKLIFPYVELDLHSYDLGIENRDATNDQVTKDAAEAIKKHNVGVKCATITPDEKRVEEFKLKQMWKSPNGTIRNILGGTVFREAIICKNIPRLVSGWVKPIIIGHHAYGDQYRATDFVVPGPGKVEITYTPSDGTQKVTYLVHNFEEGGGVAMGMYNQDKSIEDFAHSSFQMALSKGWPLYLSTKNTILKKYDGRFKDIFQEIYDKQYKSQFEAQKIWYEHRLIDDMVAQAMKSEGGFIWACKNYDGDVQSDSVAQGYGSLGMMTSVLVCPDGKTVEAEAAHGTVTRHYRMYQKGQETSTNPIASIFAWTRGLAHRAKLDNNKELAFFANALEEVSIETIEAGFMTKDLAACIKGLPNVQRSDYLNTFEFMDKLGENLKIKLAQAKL
T cruzi growth-2 = blocks T. cruzi growth in NIH3T3 host cells; AID 651739; shares compounds with T cruzi growth-1; 5,600 compounds, 72% hits; T. cruzi beta-gal in NIH3T3, GalScreen luminescence, 90 h; inhibition, % at 8.35 µM;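 active means mean replicate inhibition above about 95% and at least 55% of replicates individually reaching it, limit read from the data; inconclusive means only one of the two criteria is met; inactive means neither criterion is met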
T cruzi growth-3 = inhibitors of T. cruzi proliferation; inhibition, % at 2.09 µM; 5,600 compounds, 21% hits; T. cruzi beta-gal in NIH3T3, GalScreen luminescence, 90 h; shares compounds with T cruzi growth-1;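 active means mean inhibition above about 95%, with at least 55% of replicates also reaching it, limit read from the data; inconclusive means meets just one of the two conditions; inactive means meets neither condition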;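 further: plate controls were neutral control median for no effect and positive control median for full effect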
3T3 cytotox = kills mouse NIH/3T3 fibroblasts; shares compounds with T cruzi growth-1; NIH/3T3 viability, CellTiter-Glo ATP luminescence, 90 h; cytotoxicity (signal decrease), % at 8.35 µM; 5,600 compounds, 14% hits;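 active means mean signal decrease across replicates above about 35% based on untreated-well scatter, with enough replicates individually passing, limit read from the data; inconclusive means no rule stated though some were filed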;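 further: 0% = median of neutral control wells and 100% = median of positive control wells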
NIH3T3 tox 2 = NIH/3T3 (mouse) viability loss; shares compounds with T cruzi growth-1; NIH/3T3 viability, CellTiter-Glo ATP luminescence, 90 h; inhibition, % at 24.9 µM; 5,600 compounds, 56% hits;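 active means mean loss of cell viability signal at or above a set limit, and enough replicates individually reaching it; inconclusive means meets only the mean limit or only the replicate share; inactive means meets neither condition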;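 further: 0% = median of neutral control wells and 100% = median of positive control wells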
The depositor's hits bear a star; ? = inconclusive; · = no result given.

SMILES | T cruzi growth-1 | Pf Dd2 growth | KDM4C inh | IDH1 R132H inh | T cruzi growth-2 | T cruzi growth-3 | 3T3 cytotox | NIH3T3 tox 2
Cc1ccc(-c2ccc3c(c2)O[C@@H](CN(C)Cc2cncnc2)[C@H](C)CN([C@H](C)CO)S3(=O)=O)cc1 | · | -2 | -1 | 0 | · | · | · | ·
COc1ccc(CN(C)C[C@H]2OCCCC[C@@H](C)Oc3ccc(NC(=O)Nc4ccc5c(c4)OCO5)cc3C(=O)N([C@H](C)CO)C[C@H]2C)cc1 | 106* | -71 | 0 | · | 106* | 83 | 1 | 64*
C[C@@H]1CN([C@H](C)CO)C(=O)c2cc(C#Cc3ccccc3F)cnc2O[C@@H]1CN(C)S(=O)(=O)c1ccccc1 | 116* | -36 | 7 | -4 | 98* | 64 | 22 | 68*
C[C@@H]1CN([C@H](C)CO)C(=O)c2cc(NC(=O)Cc3ccccc3)ccc2O[C@@H]1CN(C)Cc1ccc(Cl)c(Cl)c1 | 109* | -3 | 0 | 1 | 109* | 88 | 20 | 93*
N#Cc1cccc(-c2ccc([C@H]3[C@@H](CO)N4CCCCN(C(=O)Nc5ccc(F)cc5)C[C@@H]34)cc2)c1 | 123* | 3 | 0 | · | 109* | 79 | 2 | 8
C[C@@H]1CN([C@H](C)CO)S(=O)(=O)c2ccc(-c3ccncc3)cc2O[C@@H]1CN(C)C(=O)Nc1ccc(F)cc1 | 108* | 8 | 0 | · | 97* | 77 | 11 | 39*
C[C@@H]1CN([C@H](C)CO)C(=O)c2cccc(NC(=O)Nc3ccc(C(F)(F)F)cc3)c2O[C@@H]1CN(C)Cc1ccc(Oc2ccccc2)cc1 | 120* | -33 | 0 | · | 97* | 98* | 29 | 104*
COc1ccc(S(=O)(=O)N[C@@H]2C=C[C@H](CC(=O)N3CCC(Cc4ccccc4)CC3)O[C@@H]2CO)cc1 | ? | -13 | 0 | 0 | 25 | 11 | 11 | 32*
COc1cc(C(=O)OCc2ccc(-c3cccc(Cl)c3Cl)o2)cc(OC)c1OC | · | · | · | 0 | · | · | · | ·
N#CCCSc1nnc(-c2cccnc2)n1Cc1ccccc1 | · | · | · | 0 | · | · | · | ·
COC(=O)c1c(NC(=S)Nc2cc3oc4ccccc4c3cc2OC)sc2c1CCCC2 | · | · | · | 0 | · | · | · | ·
O=C(CSc1nnc(-c2ccccc2Cl)n1-c1ccccc1)N1CCc2ccccc21 | · | · | · | 0 | · | · | · | ·
C[C@H]1CN([C@@H](C)CO)C(=O)c2cc(-c3ccc(C#N)cc3)cnc2O[C@@H]1CN(C)C(=O)Nc1ccccc1 | 39 | -13 | -1 | -1 | · | · | · | ·
CN1c2ccc(-c3ccccc3)cc2[C@@H]2[C@@H](CCN2C(=O)c2ccccn2)[C@H]1CO | 105* | 13 | 13 | · | 102* | 43 | 13 | 21
CN1C(=O)c2cc(NC(=O)c3ccc(Cl)cc3)ccc2OC[C@@H]2O[C@H](CC(=O)NCc3cccc(F)c3)CC[C@@H]21 | 101* | -23 | -3 | · | 92 | 66 | 43* | 34*
C[C@H](CO)N1C[C@H](C)[C@@H](CN(C)C(=O)Nc2ccc(F)cc2)OCCCC[C@H](C)Oc2ccc(NC(=O)Nc3ccccc3)cc2C1=O | 114* | 16 | -1 | -3 | 110* | 31 | -1 | -15
C[C@@H]1CCCCO[C@H](CN(C)C(=O)Nc2cccc3ccccc23)[C@@H](C)CN([C@H](C)CO)C(=O)c2cc(NS(=O)(=O)c3ccc(Cl)cc3)ccc2O1 | 89 | -49 | 0 | -1 | · | · | · | ·
CC(C)NC(=O)N1[C@H](CO)[C@H](c2ccc(C#CC3CCCCC3)cc2)[C@@H]1C#N | 107* | -32 | -1 | · | 98* | 116* | 30 | 54*
COCC#Cc1ccc([C@@H]2[C@@H](CO)N3CCCCN(Cc4ccncc4)C[C@H]23)cc1 | 57 | 8 | 4 | · | · | · | · | ·
